Measurements reported in ChEMBL document CHEMBL4049446 (J Med Chem, 2017).
pIC50, pKi: −log10 of the molar value.

Experiments:
[1] = test system: Human immunodeficiency virus 1; assay: Antiviral activity against HIV1 Lai infected in human MT2 cells; format: functional, cell-based; conditions: Human immunodeficiency virus 1, M:B_Lai
[2] = Inhibition of HIV1 protease expressed in Escherichia coli using 2-aminobenzoyl-Thr-Ile-Nle-Phe(p-N02)-Gln-Arg-NH as substrate preincubated for 5 to 10 mins followed by substrate addition measured after 1 hr by fluorescence assay; design: species or system Human immunodeficiency virus 1
[3] = test system: Human immunodeficiency virus 1; assay: Antiviral activity against wild type HIV1 NL4-3 infected in human MT4 cells assessed as reduction in p24 Gag protein production after 7 days by chemiluminescent enzyme immunoassay; format: functional, cell-based; conditions: Human immunodeficiency virus 1, NL4-3, MT4, 168 h
[4] = test system: Human immunodeficiency virus 1; assay: (§1) Antiviral activity against darunavir-resistant HIV1 derived from 20 passages harboring protease L10I/I15V/K20R/L24I/V32I/M36I/M46L/L63P/V82A/L89M mutant infected in human MT4 cells assessed as reduction in p24 Gag protein production after 7 days by chemiluminescent enzyme immunoassay; format: functional, cell-based; conditions: Human immunodeficiency virus 1, MT4, 168 h
Method in brief: (§2)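 MT-4 cells (1×10^4) exposed to 50 TCID50 of wild-type HIV-1 NL4-3 or DRV-selected variants (20, 30 or 51 passages) and cultured with various inhibitor concentrations. IC50 read by p24 assay. Run in triplicate; mean ± 1 standard deviation from three independent experiments.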

[5] = test system: Human immunodeficiency virus 1; assay: Antiviral activity against darunavir-resistant HIV1 derived from 30 passages harboring protease L10I/I15V/K20R/L24I/V32I/M36I/M46L/L63P/K70R/V82A/I84V/L89M mutant infected in human MT4 cells assessed as reduction in p24 Gag protein production after 7 days by chemiluminescent enzyme immunoassay; format: functional, cell-based; conditions: Human immunodeficiency virus 1, MT4, 168 h; method in brief: as §2
[6] = test system: Human immunodeficiency virus 1; assay: as §1, with “51” for “20”, “L10I/I15V/K20R/L24I/V32I/L33F/M36I/M46L/I54M/L63P/K70Q/V82I/I84V/L89M” for “L10I/I15V/K20R/L24I/V32I/M36I/M46L/L63P/V82A/L89M”; format: functional, cell-based; conditions: Human immunodeficiency virus 1, MT4, 168 h
[7] = test system: Human immunodeficiency virus 1; assay: Ratio of IC50 for darunavir-resistant HIV1 derived from 20 passages harboring protease L10I/I15V/K20R/L24I/V32I/M36I/M46L/L63P/V82A/L89M mutant infected in human MT4 cells to IC50 for wild type HIV1 NL4.3 infected in human MT4 cells; format: functional
Method in brief: (§3)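 Fold change is the IC50 against each resistant variant divided by the IC50 against wild-type HIV-1 NL4-3, measured in the same triplicate antiviral assays (three independent experiments).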

[8] = test system: Human immunodeficiency virus 1; assay: Ratio of IC50 for darunavir-resistant HIV1 derived from 30 passages harboring protease L10I/I15V/K20R/L24I/V32I/M36I/M46L/L63P/K70R/V82A/I84V/L89M mutant infected in human MT4 cells to IC50 for wild type HIV1 NL4.3 infected in human MT4 cells; format: functional; method in brief: as §3
[9] = test system: Human immunodeficiency virus 1; assay: Ratio of IC50 for darunavir-resistant HIV1 derived from 51 passages harboring protease L10I/I15V/K20R/L24I/V32I/L33F/M36I/M46L/I54M/L63P/K70Q/V82I/I84V/L89M mutant infected in human MT4 cells to IC50 for wild type HIV1 NL4.3 infected in human MT4 cells; format: functional; method in brief: as §3
[10] = test system: Human immunodeficiency virus 1; assay: Antiviral activity against amprenavir-resistant HIV1 NL4-3 harboring protease L10F/V32I/L33F/M46L/I54M/A71V mutant infected in human MT4 cells assessed as reduction in p24 Gag protein production after 7 days by chemiluminescent enzyme immunoassay; format: functional, cell-based; conditions: Human immunodeficiency virus 1, NL4-3, MT4, 168 h
Method in brief: (§4)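 Variants are HIV-1 NL4-3 selected in vitro under protease inhibitors: APV, ATV, IDV, LPV, NFV and SQV at 5 µM, TPV at 15 µM. Assays run in triplicate; IC50 given as mean ± 1 standard deviation from three independent experiments.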

[11] = test system: Human immunodeficiency virus 1; assay: Antiviral activity against tipranavir-resistant HIV1 NL4-3 harboring protease L10I/L33I/M36I/M46I/I54V/K55R/I62V/L63P/A71V/G73S/V82T/L90M/I93L mutant infected in human MT4 cells assessed as reduction in p24 Gag protein production after 7 days by chemiluminescent enzyme immunoassay; format: functional, cell-based; conditions: Human immunodeficiency virus 1, NL4-3, MT4, 168 h; method in brief: as §4
[12] = test system: Human immunodeficiency virus 1; assay: Ratio of IC50 for saquinavir-resistant HIV1 NL4-3 harboring protease L10I/N37D/G48V/I54V/L63P/G73C/I84V/L90M mutant infected in human MT4 cells to IC50 for wild type HIV1 NL4.3 infected in human MT4 cells; format: functional; method in brief: as §3
[13] = test system: Human immunodeficiency virus 1; assay: Antiviral activity against lopinavir-resistant HIV1 NL4-3 harboring protease L10F/V32I/M46I/I47A/A71V/I84V mutant infected in human MT4 cells assessed as reduction in p24 Gag protein production after 7 days by chemiluminescent enzyme immunoassay; format: functional, cell-based; conditions: Human immunodeficiency virus 1, NL4-3, MT4, 168 h; method in brief: as §4
[14] = test system: Human immunodeficiency virus 1; assay: Antiviral activity against nelfinavir-resistant HIV1 NL4-3 harboring protease L10F/K20T/D30N/K45I/A71V/V77I mutant infected in human MT4 cells assessed as reduction in p24 Gag protein production after 7 days by chemiluminescent enzyme immunoassay; format: functional, cell-based; conditions: Human immunodeficiency virus 1, NL4-3, MT4, 168 h; method in brief: as §4
[15] = test system: Human immunodeficiency virus 1; assay: Antiviral activity against saquinavir-resistant HIV1 NL4-3 harboring protease L10I/N37D/G48V/I54V/L63P/G73C/I84V/L90M mutant infected in human MT4 cells assessed as reduction in p24 Gag protein production after 7 days by chemiluminescent enzyme immunoassay; format: functional, cell-based; conditions: Human immunodeficiency virus 1, NL4-3, MT4, 168 h; method in brief: as §4
[16] = test system: Human immunodeficiency virus 1; assay: Antiviral activity against indinavir-resistant HIV1 NL4-3 harboring protease L10F/L24I/M46I/I54V/L63P/A71V/G73S/V82T mutant infected in human MT4 cells assessed as reduction in p24 Gag protein production after 7 days by chemiluminescent enzyme immunoassay; format: functional, cell-based; conditions: Human immunodeficiency virus 1, NL4-3, MT4, 168 h; method in brief: as §4
[17] = test system: Human immunodeficiency virus 1; assay: Antiviral activity against atazanavir-resistant HIV1 NL4-3 harboring protease L23I/E34Q/K43I/M46I/I50L/G51A/L63P/A71V/V82A/T91A mutant infected in human MT4 cells assessed as reduction in p24 Gag protein production after 7 days by chemiluminescent enzyme immunoassay; format: functional, cell-based; conditions: Human immunodeficiency virus 1, NL4-3, MT4, 168 h; method in brief: as §4
[18] = test system: Human immunodeficiency virus 1; assay: Ratio of IC50 for amprenavir-resistant HIV1 NL4-3 harboring protease L10F/V32I/L33F/M46L/I54M/A71V mutant infected in human MT4 cells to IC50 for wild type HIV1 NL4.3 infected in human MT4 cells; format: functional; method in brief: as §3
[19] = test system: Human immunodeficiency virus 1; assay: Ratio of IC50 for lopinavir-resistant HIV1 NL4-3 harboring protease L10F/V32I/M46I/I47A/A71V/I84V mutant infected in human MT4 cells to IC50 for wild type HIV1 NL4.3 infected in human MT4 cells; format: functional; method in brief: as §3
[20] = test system: Human immunodeficiency virus 1; assay: Ratio of IC50 for indinavir-resistant HIV1 NL4-3 harboring protease L10F/L24I/M46I/I54V/L63P/A71V/G73S/V82T mutant infected in human MT4 cells to IC50 for wild type HIV1 NL4.3 infected in human MT4 cells; format: functional; method in brief: as §3
[21] = test system: Human immunodeficiency virus 1; assay: Ratio of IC50 for nelfinavir-resistant HIV1 NL4-3 harboring protease L10F/K20T/D30N/K45I/A71V/V77I mutant infected in human MT4 cells to IC50 for wild type HIV1 NL4.3 infected in human MT4 cells; format: functional; method in brief: as §3
[22] = test system: Human immunodeficiency virus 1; assay: Ratio of IC50 for atazanavir-resistant HIV1 NL4-3 harboring protease L23I/E34Q/K43I/M46I/I50L/G51A/L63P/A71V/V82A/T91A mutant infected in human MT4 cells to IC50 for wild type HIV1 NL4.3 infected in human MT4 cells; format: functional; method in brief: as §3
[23] = test system: Human immunodeficiency virus 1; assay: Ratio of IC50 for tipranavir-resistant HIV1 NL4-3 harboring protease L10I/L33I/M36I/M46I/I54V/K55R/I62V/L63P/A71V/G73S/V82T/L90M/I93L mutant infected in human MT4 cells to IC50 for wild type HIV1 NL4.3 infected in human MT4 cells; format: functional; method in brief: as §3

Row | Structure (SMILES) | pIC50 [1] | pKi [2] | pIC50 [3] | pIC50 [4] | pIC50 [5] | pIC50 [6] | Ratio IC50 [7] | Ratio IC50 [8] | Ratio IC50 [9] | pIC50 [10] | pIC50 [11] | Ratio IC50 [12] | pIC50 [13] | pIC50 [14] | pIC50 [15] | pIC50 [16] | pIC50 [17] | Ratio IC50 [18] | Ratio IC50 [19] | Ratio IC50 [20] | other results
1 | CC(C)(C)NC(=O)[C@@H]1C[C@@H]2CCCC[C@@H]2CN1C[C@@H](O)[C@H](Cc1ccccc1)NC(=O)[C@H](CC(N)=O)NC(=O)c1ccc2ccccc2n1 | 7.68 |  |  |  |  |  |  |  |  |  |  |  |  |  |  |  |  |  |  |  | 
2 | CC(C)CN(C[C@@H](O)[C@H](Cc1ccccc1)NC(=O)O[C@H]1C2CO[C@H]3OCC1C3C2)S(=O)(=O)c1ccc(N)cc1 (some centres not stated) | 8.55 | 10.89 | 8.48 | 7.52 | 6.47 | < 6.00 | 9 | 103 | >303 |  |  |  |  |  |  |  |  |  |  |  | 
3 | COc1ccc(S(=O)(=O)N(CC(C)C)C[C@@H](O)[C@H](Cc2ccccc2)NC(=O)O[C@@H]2C3CO[C@H]4OCC2C4C3)cc1 (some centres not stated) | < 6.00 | 7.97 |  |  |  |  |  |  |  |  |  |  |  |  |  |  |  |  |  |  | 
4 | CC(C)CN(C[C@@H](O)[C@H](Cc1ccccc1)NC(=O)O[C@H]1C2CO[C@H]3OCC1C3C2)S(=O)(=O)c1ccc2nc(NC3CC3)sc2c1 (some centres not stated) | 9.59 | 10.40 | 9.41 | 9.77 | 8.74 | 7.46 | 0.4 | 5 | 90 | 9.57 | 10.24 | 0.08 | 11.59 | 10.55 | 10.52 | 10.92 | 9.72 | 0.7 | 0.007 | 0.03 | Ratio IC50 [21]: 0.07; Ratio IC50 [22]: 0.5; Ratio IC50 [23]: 0.15
5 | COc1ccc(S(=O)(=O)N(CC(C)C)C[C@@H](O)[C@H](Cc2ccccc2)NC(=O)O[C@H]2C3CO[C@H]4OCC2C4C3)cc1 (some centres not stated) | 8.57 | 10.85 |  |  |  |  |  |  |  |  |  |  |  |  |  |  |  |  |  |  | 
6 | COC(=O)N[C@H](C(=O)N[C@@H](Cc1ccccc1)[C@@H](O)CN(Cc1ccc(-c2ccccn2)cc1)NC(=O)[C@@H](NC(=O)OC)C(C)(C)C)C(C)(C)C [ATAZANAVIR] |  |  | 8.38 |  |  |  |  |  |  | 8.42 | < 6.00 | 121 | 7.35 | 7.77 | 6.29 | 7.21 | < 6.00 | 0.9 | 11 | 15 | Ratio IC50 [21]: 4; Ratio IC50 [22]: >238; Ratio IC50 [23]: >238
7 | Cc1cccc(C)c1OCC(=O)N[C@@H](Cc1ccccc1)[C@@H](O)C[C@H](Cc1ccccc1)NC(=O)[C@H](C(C)C)N1CCCNC1=O [LOPINAVIR] |  |  | 7.70 | < 6.00 | < 6.00 | < 6.00 | >50 | >50 | >50 | 6.51 | < 6.00 | >50 | < 6.00 | 7.38 | < 6.00 | 6.77 | 6.48 | 16 | >50 | 9 | Ratio IC50 [21]: 2; Ratio IC50 [22]: 17; Ratio IC50 [23]: >50
8 | CC(C)CN(C[C@@H](O)[C@H](Cc1ccccc1)NC(=O)O[C@H]1CO[C@H]2OCC[C@H]21)S(=O)(=O)c1ccc2nc(NC3CC3)sc2c1 | 8.72 | 11.00 | 8.70 | 8.11 | 7.52 | 6.32 | 4 | 15 | 240 |  |  |  |  |  |  |  |  |  |  |  | 
